One molecule from ChEMBL document CHEMBL1138193, “Synthesis and biological activity of 7-phenyl-6,9-dihydro-3H-pyrrolo[3,2-f]quinolin-9-ones: a new class of antimitotic agents devoid of aromatase activity” (J Med Chem, 2006) can be followed below.

pIC50: −log10 of the molar value. Active and inactive are the calls of the source. The rule behind the calls is not given here.

In data set [1] the target is T1, Tubulin (Homo sapiens) (UniProt P68371+Q9H4B7+P0DPH7+P68366+Q13509+Q71U36+P04350+Q3ZCM7+P07437+P68363+Q9BQE3+Q6PEY2+Q13885+Q9BVA1+Q9BUF5). In words: Inhibition of tubulin polymerization at 5 uM. The class given is protein-complex assay. The essentials:
(§1)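 Fluorimetric microtubule polymerization kit using purified tubulin. Compound at 5, 2.5, 1.25 and 0.625 µM; fluorescence (ex 355/em 450 nm) read every minute for 60 min. Taxol and vincristine (3 µM) as references.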

A further data set has as its system MCF7. In words: Cytotoxicity against human MCF7 cells by MTT assay. The class given is functional, cell-based. The essentials:
(§2)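 MTT colorimetric proliferation assay on human and murine tumour cell lines. Compounds tested over 50 to 0.1 µM; IC50 calculated from the concentration response.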

The subject of a further data set is NCI-H295R. In words: Cytotoxicity against human H295R cells by MTT assay. It counts as functional, cell-based. The essentials: as §2
On the technique in general: Formazan colour is commonly taken as a measure of viable cells.

Data set [2] concerns OVCAR-3. In words: Cytotoxicity against human Ovcar3 cells by MTT assay. The class given is functional, cell-based. The essentials: as §2
The target of data set [3] is T1, Tubulin (Homo sapiens). The data set is described as follows: Inhibition of tubulin polymerization at 2.5 uM. It counts as protein-complex assay. The essentials: as §1
For data set [4], the target named is T2, Aromatase (Homo sapiens, UniProt P11511).
T2 sequence (P11511 whole entry): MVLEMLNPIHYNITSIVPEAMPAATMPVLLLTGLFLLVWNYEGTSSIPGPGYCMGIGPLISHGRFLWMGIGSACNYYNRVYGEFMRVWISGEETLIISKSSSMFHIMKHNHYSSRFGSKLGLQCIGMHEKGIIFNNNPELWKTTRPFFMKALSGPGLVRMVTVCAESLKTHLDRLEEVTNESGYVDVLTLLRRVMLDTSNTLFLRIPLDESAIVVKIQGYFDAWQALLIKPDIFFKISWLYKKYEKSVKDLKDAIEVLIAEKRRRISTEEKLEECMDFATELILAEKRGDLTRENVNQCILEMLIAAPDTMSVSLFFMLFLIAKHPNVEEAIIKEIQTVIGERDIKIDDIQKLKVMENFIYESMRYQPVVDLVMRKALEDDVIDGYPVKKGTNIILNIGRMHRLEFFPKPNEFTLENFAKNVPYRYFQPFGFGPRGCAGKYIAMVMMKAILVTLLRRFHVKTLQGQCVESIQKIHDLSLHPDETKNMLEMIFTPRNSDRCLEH
In words: Inhibition of aromatase activity in H295R cells at 5 uM. The class given is cell-based. The essentials:
(§3)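 H295R cells cultured 24 h in DMEM-F12 with or without forskolin (25 µM). Compound (5, 10 or 15 µM) added 1 h before [1β-³H]androstenedione substrate (0.5 µM), then 2 h further exposure. Modified tritiated water release read-out as pmol ³H₂O/h/mg protein. Letrozole reference. Mean ± SEM of three experiments in triplicate.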

The test system of data set [5] is HepG2. In words: Cell cycle arrest at G2/M phase in HepG2 cells at 5-10 uM. The class given is functional, Homo sapiens.
Data set [6] concerns OVCAR-3. The data set is described as follows: Cell cycle arrest at G2/M phase in Ovcar3 cells at 5-10 uM. The class given is functional, Homo sapiens.
In data set [7] the target is T2, Aromatase. In words: Inhibition of aromatase activity in H295R cells at 15 uM. It counts as cell-based. The essentials: as §3
Data set [8] has as its target T1, Tubulin (Homo sapiens). The data set is described as follows: Microtubule disassembly in Ovcar3 cells at 5 uM. The class given is functional, cell-based. As to conditions: OVCAR-3. The essentials:
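Ovcar-3 cells exposed 18 h to 5 µM (drug-free and vincristine 5 µM controls), fixed, stained with anti-β-tubulin antibody, and microtubule distribution examined by fluorescence microscopy.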

Another data set relates to HT-29. In words: Cytotoxicity against human HT29 cells by MTT assay. The class given is functional, cell-based. The essentials: as §2
A further data set concerns HeLa. In words: Cytotoxicity against human HeLa cells by MTT assay. The class given is functional, cell-based. The essentials: as §2
The next data set has as its system ARO. The data set is described as follows: Cytotoxicity against human Aro cells by MTT assay. It counts as functional, cell-based. The essentials:
as §2

For the next data set, the system named is PT-45. In words: Cytotoxicity against human PT45 cells by MTT assay. It counts as functional, cell-based. The essentials: as §2
Data set [9] concerns BNL. In words: Cytotoxicity against mouse BNL cells by MTT assay. It counts as functional, cell-based. The essentials: as §2
For data set [10], the system named is BNL. The data set is described as follows: Cytotoxicity against BNL 1ME A.7R.1 cells subcutaneously implanted in BALB/c mouse at 40 mg/kg, ip. It counts as functional. As to conditions: route intraperitoneal. The essentials:
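Male Balb/c mice implanted subcutaneously in the dorsal region with 10⁷ syngenic hepatocarcinoma cells. From day 2, daily intraperitoneal dosing at 40 mg/kg, with saline and vehicle control groups (n = 8-12 per group). Tumour measured daily by calipers over 10 days; volume = A × B²/2. Means ± SE.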

A further data set deals with 4T1. In words: Cytotoxicity against mouse 4T1 cells by MTT assay. It counts as functional, cell-based. The essentials: as §2
The subject of a further data set is A549. In words: Cytotoxicity against human A549 cells by MTT assay. The class given is functional, cell-based.
Data set [11] concerns the target T2, Aromatase. The data set is described as follows: Inhibition of aromatase activity in H295R cells at 10 uM. The class given is cell-based. The essentials: as §3
Data set [12] relates to HepG2. The data set is described as follows: Cytotoxicity against human HepG2 cells by MTT assay. The class given is functional, cell-based. The essentials:
as §2

Take `O=c1cc(-c2ccccc2)[nH]c2ccc3[nH]ccc3c12`: the Activity entry on Tubulin (Homo sapiens) [1] is “Dose-dependent effect”; on Tubulin (Homo sapiens) [3] it was “Dose-dependent effect”; at Aromatase [4] it was “Not Active”; in the data set on HepG2 [5], 47.7%; in the data set with OVCAR-3 [6] it was 62%; at Aromatase [7], “Not Active”. In addition, the Activity in the data set with BNL [10] was 83.2%; on Aromatase [11], “Not Active”. In addition, the pIC50 (usually the IC50 on a negative log10 scale, so that one unit is a factor of ten) with MCF7 is 6.10; in the data set on NCI-H295R it was 6.40; in the data set on OVCAR-3 [2] it was 5.22; with HT-29, 5.70; in the data set with HeLa, 6.15; with ARO, 6.15. For the same molecule, the pIC50 was 6.30 in the data set on PT-45; 5.52 in the data set with BNL [9]; 5.70 in the data set on 4T1; 6.00 in the data set on A549; 5.10 in the data set on HepG2 [12]. Besides, on Tubulin (Homo sapiens) [8], the outcome was Active.
